Data reported in ChEMBL document CHEMBL3243987 (J Med Chem, 1979).
In brackets after ≈: the same amount, converted by molar mass.

Columns and labels:
Lacticaseibacillus casei = assay: Antimicrobial activity against folate-dependent Lactobacillus casei ATCC 7469 assessed as growth inhibition; assay type: functional, organism-based
CCRF-CEM = assay: Antitumor activity against human CCRF-CEM assessed as growth inhibition; assay type: functional; details: read-out: ID50 (the source's name)
Dihydrofolate reductase = Dihydrofolate reductase (Lactobacillus casei, UniProt P00381); assay: Inhibition of Lactobacillus casei ATCC 7469 dihydrofolate reductase; set-up: species or system Lacticaseibacillus casei
L1210 [1] = assay: Antitumor activity against mouse L1210 cells allografted in BDF/1 hybrid mouse assessed as increase in life span at 400 mg/kg, ip first dose treated 24 hrs after tumor implantation and on day 4 and 7; assay type: functional; details: route intraperitoneal
How it was run: (§1)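 Male BDF/1 hybrid mice were inoculated ip with 10⁵ L-1210 leukemia cells and then given three doses (mg/kg × 3). The read-out was percent increase in life span (% ILS) compared with untreated control animals, reported at the optimal dose.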

Thymidylate synthase = target: T1, Thymidylate synthase (Lactobacillus casei, UniProt P00469); assay: Inhibition of Lactobacillus casei ATCC 7469 thymidylate synthase; set-up: species or system Lacticaseibacillus casei
T1 sequence (P00469 whole entry): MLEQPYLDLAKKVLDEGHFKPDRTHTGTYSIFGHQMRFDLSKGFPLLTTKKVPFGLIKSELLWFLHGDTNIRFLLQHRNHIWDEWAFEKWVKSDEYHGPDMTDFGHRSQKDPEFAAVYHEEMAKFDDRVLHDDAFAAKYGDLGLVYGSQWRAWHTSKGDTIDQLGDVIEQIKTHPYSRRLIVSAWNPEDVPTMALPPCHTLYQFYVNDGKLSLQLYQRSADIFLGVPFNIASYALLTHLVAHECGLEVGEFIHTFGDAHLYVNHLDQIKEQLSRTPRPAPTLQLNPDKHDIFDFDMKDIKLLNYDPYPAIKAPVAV

L1210 [2] = assay: Antitumor activity against mouse L1210 cells allografted in BDF/1 hybrid mouse assessed as increase in life span at 200 mg/kg, ip first dose treated 24 hrs after tumor implantation and on day 4 and 7; assay type: functional; details: route intraperitoneal; how it was run: as §1
L1210 [3] = assay: Antitumor activity against mouse L1210 cells allografted in BDF/1 hybrid mouse assessed as increase in life span at 50 to 200 mg/kg, ip first dose treated 24 hrs after tumor implantation and on day 4 and 7; assay type: functional; details: dose mg/kg 50-200; route intraperitoneal; how it was run: as §1
L1210 [4] = assay: Antitumor activity against mouse L1210 cells allografted in BDF/1 hybrid mouse assessed as increase in life span at 30 mg/kg, ip first dose treated 24 hrs after tumor implantation and on day 4 and 7; assay type: functional; details: route intraperitoneal; how it was run: as §1

Sequence of Dihydrofolate reductase (P00381 whole entry): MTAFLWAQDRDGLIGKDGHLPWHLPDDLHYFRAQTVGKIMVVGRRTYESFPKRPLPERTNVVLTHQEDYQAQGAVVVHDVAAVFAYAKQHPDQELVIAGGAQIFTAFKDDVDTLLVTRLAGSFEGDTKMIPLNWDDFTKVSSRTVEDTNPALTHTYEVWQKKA

With `COC(=O)C[C@H](NC(=O)Nc1ccc(N(C)Cc2cnc3nc(N)nc(N)c3n2)cc1)C(=O)OC` the IC50 (Lacticaseibacillus casei) was 6 ng/mL (≈ 0.0124 µM), the IC50 (CCRF-CEM) was 3.9 µg/mL (≈ 8.07 µM) and the IC50 (Dihydrofolate reductase) was 600 nM.

Molecule `COC(=O)CC[C@H](NC(=O)Nc1ccc(N(C)Cc2cnc3nc(N)nc(N)c3n2)cc1)C(=O)OC` has an IC50 (Lacticaseibacillus casei) of 6 ng/mL (≈ 0.0121 µM), an IC50 (CCRF-CEM) of 3.5 µg/mL (≈ 7.03 µM) and an IC50 (Dihydrofolate reductase) of 300 nM.

`CN(Cc1cnc2nc(N)nc(N)c2n1)c1ccc(NC(=O)NC(CC(=O)O)C(=O)O)cc1` (racemic) showed an IC50 (Lacticaseibacillus casei) of 150 ng/mL (≈ 0.329 µM), an ILS at 400 mg/kg (L1210 [1]) of 22% and an IC50 (Thymidylate synthase) of 190 µM. The IC50 (CCRF-CEM) was 3.2 µg/mL (≈ 7.03 µM) and the IC50 (Dihydrofolate reductase) was 50 nM.

In the case of `CN(Cc1cnc2nc(N)nc(N)c2n1)c1ccc(NC(=O)NC(CCC(=O)O)C(=O)O)cc1` (racemic), the IC50 (Lacticaseibacillus casei) is reported as 8 ng/mL (≈ 0.017 µM), the IC50 (Thymidylate synthase) is reported as 250 µM and the IC50 (CCRF-CEM) is reported as 0.4 µg/mL (≈ 0.852 µM). The ILS at 200 mg/kg (L1210 [2]) was 55% and the IC50 (Dihydrofolate reductase) was 80 nM.

Molecule `COC(=O)CCC1NC(=O)N(c2ccc(N(C)Cc3cnc4nc(N)nc(N)c4n3)cc2)C1=O` (racemic) has an IC50 (Lacticaseibacillus casei) of 104 ng/mL (≈ 0.223 µM), an ILS (L1210 [3]) of 0% and an IC50 (CCRF-CEM) of 6.7 µg/mL (≈ 14.4 µM). It also gave an IC50 (Dihydrofolate reductase) of 4000 nM.

`CN(Cc1cnc2nc(N)nc(N)c2n1)c1ccc(C(=O)N[C@@H](CCC(=O)O)C(=O)O)cc1` [METHOTREXATE] was tested, and the ILS at 30 mg/kg (L1210 [4]) was 88% and the IC50 (CCRF-CEM) was 0.02 µg/mL (≈ 0.044 µM).
